Experimental findings from ChEMBL document CHEMBL3352012, “Synthesis and evaluation of novel podophyllotoxin derivatives as potential antitumor agents” (Eur J Med Chem, 2014) are described below.

Calls of active or inactive are those of the source. The calls are words filed in the database; no cut-off is given here. A value given as a limit tells only on which side of the number the result lay.

The test system of assay [1] is K562. Description: Resistance index, ratio of IC50 for human K562/A02 cells to IC50 for human K562 cells. The assay is classed as functional.
Assay [2] relates to K562. The assay can be described thus: Cytotoxicity against human K562 cells after 48 hrs by MTT assay. The assay is classed as functional, cell-based. To be noted: K562, 48 h. The essentials:
(§1)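 Cells kept in RPMI-1640 with 10% FBS, 2 mmol/L glutamine, penicillin and streptomycin at 37 °C, 5% CO2. Seeded at 5 × 10³ cells/well and left 24 h to attach, then exposed to compounds or etoposide reference for 48 h. MTT (5 mg/mL) added for 4 h at 37 °C, supernatant removed, formazan dissolved in DMSO, absorbance read at 490 nm.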

Assay [3] can be described thus: Cytotoxicity against human K562/A02 cells after 48 hrs by MTT assay. The assay is classed as functional, cell-based. To be noted: K562/A02, 48 h. The essentials:
as §1

The next assay concerns HeLa. The assay can be described thus: Cytotoxicity against human HeLa cells after 48 hrs by MTT assay. The assay is classed as functional, cell-based. Summed up: as §1
Assay [4] can be described thus: Reduction in MDR1 mRNA expression in human K562/A02 cells at 6 uM incubated for 48 hrs by RT-PCR method. The assay is classed as functional, cell-based. The essentials: (§2)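 K562 and K562/A02 cells seeded 1 × 10⁵/well in 10% FCS/RPMI-1640; compound added 24 h later, then cultured another 48 h. Total RNA extracted with Trizol, checked at 260/280 nm, reverse transcribed; MDR-1 (157 bp) and β-actin (540 bp) amplified, products run on agarose gel, stained, MDR-1 normalised to β-actin against untreated control.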

Assay [5] in a line: Reduction in MDR1 mRNA expression in human K562/A02 cells at 6 uM incubated for 48 hrs by RT-PCR method relative to untreated control. The assay is classed as functional, cell-based. Summed up:
as §2

Assay [6] has as its system K562/A02. The assay can be described thus: Induction of apoptosis in human K562/A02 cells assessed as early apoptotic cells level at 6 uM after 48 hrs by Annexin V-FITC and propidium iodide double staining based flow cytometry (reference value: 6.23%). The assay is classed as functional.
The test system of assay [7] is K562/A02. The assay can be described thus: Induction of apoptosis in human K562/A02 cells assessed as viable cells level at 6 uM after 48 hrs by Annexin V-FITC and propidium iodide double staining based flow cytometry (reference value: 90.7%). The assay is classed as functional.
Assay [8] concerns K562/A02. The assay can be described thus: Induction of apoptosis in human K562/A02 cells assessed as necrotic cells level at 6 uM after 48 hrs by Annexin V-FITC and propidium iodide double staining based flow cytometry (reference value: 1.53%). The assay is classed as functional.
In assay [9] the test system is K562/A02. Description: Induction of apoptosis in human K562/A02 cells assessed as late apoptotic cells level at 6 uM after 48 hrs by Annexin V-FITC and propidium iodide double staining based flow cytometry (reference value: 1.58%). The assay is classed as functional.

Take `COc1cc([C@@H]2c3cc4c(cc3[C@@H](NCc3ccc(CN5CCN(C)CC5)o3)[C@H]3COC(=O)[C@H]23)OCO4)cc(OC)c1OC`: in the assay with K562 [1], the “Ratio IC50” value is more than 100. For the same molecule, the IC50 with K562 [2] is more than 100 µM; in assay [3], more than 1000 µM; in the assay with HeLa, 15.3 µM.
Turning to `COc1cc([C@@H]2c3cc4c(cc3[C@@H](NCc3ccc(CN(C)C)o3)[C@H]3COC(=O)[C@H]23)OCO4)cc(OC)c1OC`, the “Ratio IC50” value in the assay on K562 [1] is reported as 5.11. Also, the concentration for half-maximal inhibition (IC50) in the assay on K562 [2] is 6.91 µM; in [3], 35.3 µM; in the assay on HeLa, 14.2 µM.
Taken in the same sequence, the figures for `CCN1CCN(Cc2ccc(CN[C@@H]3c4cc5c(cc4[C@@H](c4cc(OC)c(O)c(OC)c4)[C@H]4C(=O)OC[C@@H]43)OCO5)o2)CC1` were 16.54, 7.45 µM, 123 µM and 0.67 µM.
`COc1cc([C@@H]2c3cc4c(cc3[C@@H](NCc3ccc(C)o3)[C@H]3COC(=O)[C@H]23)OCO4)cc(OC)c1OC`: the “Ratio IC50” value in the assay on K562 [1] came out at 1.48. The IC50 came to 6.79 µM with K562 [2], 10.1 µM in assay [3] and 1.94 µM with HeLa.
In the same order, the values of `COc1cc([C@@H]2c3cc4c(cc3[C@@H](NCc3ccco3)[C@H]3COC(=O)[C@H]23)OCO4)cc(OC)c1OC` are 1.89, 5.78 µM, 10.9 µM and 1.53 µM.
Taken in the same sequence, the figures for `COc1cc([C@@H]2c3cc4c(cc3[C@@H](NCc3ccco3)[C@H]3COC(=O)[C@H]23)OCO4)cc(OC)c1O` were more than 100, more than 100 µM, more than 1000 µM and 70.5 µM.
For the molecule `COc1cc([C@@H]2c3cc4c(cc3[C@@H](NCc3ccc(CN5CCCC5)o3)[C@H]3COC(=O)[C@H]23)OCO4)cc(OC)c1O`, the “Ratio IC50” value in the assay with K562 [1] was 4.67. Further, the 50% inhibitory concentration (IC50) in the assay on K562 [2] amounted to 5.28 µM; in [3], 24.7 µM; in the assay on HeLa it was 1.21 µM. In addition, the “MDR1 mRNA reduction (qualitative)” value in assay [4] is “Active”.
`CCN(CC)Cc1ccc(CN[C@@H]2c3cc4c(cc3[C@@H](c3cc(OC)c(OC)c(OC)c3)[C@H]3C(=O)OC[C@@H]32)OCO4)o1`: in the assay on K562 [1], the “Ratio IC50” value was more than 100. Further, the values for the IC50 (in the assay on K562 [2]; in assay [3]; with HeLa) were more than 100 µM, more than 1000 µM and more than 100 µM, respectively.
On to `COc1cc([C@@H]2c3cc4c(cc3[C@@H](NCc3ccc(CN5CCN(C)CC5)o3)[C@H]3COC(=O)[C@H]23)OCO4)cc(OC)c1O`, for which the “Ratio IC50” value with K562 [1] was 24.61. For the same molecule, the concentration for half-maximal inhibition (IC50) in the assay with K562 [2] was determined as 8.13 µM; in [3] it was 200 µM; with HeLa it was 2.42 µM.
Taken in the same sequence, the figures for `COc1cc([C@@H]2c3cc4c(cc3[C@@H](NCc3ccc(CN(C)C)o3)[C@H]3COC(=O)[C@H]23)OCO4)cc(OC)c1O` were 8.89, 7.89 µM, 70.1 µM and 0.51 µM.
In the same order, the values of `COc1cc([C@@H]2c3cc4c(cc3[C@@H](NCc3ccc(C)o3)[C@H]3COC(=O)[C@H]23)OCO4)cc(OC)c1O` are 34.23, 65.9 µM, more than 1000 µM and 60.5 µM.
With `CCN(CC)Cc1ccc(CN[C@@H]2c3cc4c(cc3[C@@H](c3cc(OC)c(O)c(OC)c3)[C@H]3C(=O)OC[C@@H]32)OCO4)o1`, in the assay with K562 [1], the “Ratio IC50” value is on record as more than 100. Moreover, the figures for the IC50 (with K562 [2]; in [3]; with HeLa) were 8.25 µM, more than 1000 µM and 6.38 µM, respectively. Further, the inhibition in [5] is 35%. Further, the “MDR1 mRNA reduction (qualitative)” value in assay [4] was “Active”.
Turning to `COc1cc([C@@H]2c3cc4c(cc3[C@H](O)[C@H]3COC(=O)[C@H]23)OCO4)cc(OC)c1OC` [PODOFILOX], the “Ratio IC50” value in the assay with K562 [1] amounted to 5.667. The same molecule had an IC50 in assay [3] of 0.17 µM.
For the molecule `COc1cc([C@@H]2c3cc4c(cc3[C@@H](NCc3ccc([N+](=O)[O-])o3)[C@H]3COC(=O)[C@H]23)OCO4)cc(OC)c1O`, the “Ratio IC50” value with K562 [1] is reported as 6.41. In addition, the concentration for half-maximal inhibition (IC50) in the assay with K562 [2] turned out to be 9.24 µM; in [3], 59.2 µM; with HeLa, 6.64 µM.
In the same order, the values of `CCN1CCN(Cc2ccc(CN[C@@H]3c4cc5c(cc4[C@@H](c4cc(OC)c(OC)c(OC)c4)[C@H]4C(=O)OC[C@@H]43)OCO5)o2)CC1` are more than 100, more than 100 µM, more than 1000 µM and more than 100 µM.
Regarding `COc1cc([C@@H]2c3cc4c(cc3[C@@H](O[C@@H]3O[C@@H]5CO[C@@H](C)O[C@H]5[C@H](O)[C@H]3O)[C@H]3COC(=O)[C@H]23)OCO4)cc(OC)c1O` [ETOPOSIDE], the “Ratio IC50” value in the assay on K562 [1] turned out to be 69.29. Also, the Activity is listed as 28.4% with K562/A02 [6], 61.1% in the assay on K562/A02 [7], 2.52% in the assay on K562/A02 [8] and 7.98% in the assay with K562/A02 [9]. Moreover, the IC50 with K562 [2] was 3.39 µM; in assay [3], 235 µM. The “MDR1 mRNA reduction (qualitative)” value in assay [4] was “Active”.
Take `COc1cc([C@@H]2c3cc4c(cc3[C@@H](NCc3ccc(CN5CCCC5)o3)[C@H]3COC(=O)[C@H]23)OCO4)cc(OC)c1OC`: the “Ratio IC50” value in the assay on K562 [1] came out at 6.43. Besides, the IC50 with K562 [2] was 6.25 µM; in assay [3] it was 40.2 µM; with HeLa it was 1.4 µM.
